Source: PubChem (several laboratories)
In the library only some 2.2% were active in any assay of this set; here they are far more common.
UBC9 SUMO inh: inhibitors of human SUMOylation (UBC9); P63279; HTRF SUMOylation assay, SAE1/SAE2 + UBC9, in vitro; inhibition, % at 35 µM; hit rate 0.36% among 290,000; AID 2006; in the data active means inhibition above about 50%, passing the limit was not always enough
Target sequence (P63279 whole entry, looked up): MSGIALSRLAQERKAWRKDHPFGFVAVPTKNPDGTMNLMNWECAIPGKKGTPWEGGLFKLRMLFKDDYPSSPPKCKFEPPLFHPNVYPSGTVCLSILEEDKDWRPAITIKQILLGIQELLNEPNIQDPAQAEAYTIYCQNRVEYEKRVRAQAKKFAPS
Apaf1 inhib: inhibitors of human Apaf-1 apoptosome. reconstituted apoptosome caspase-3 activity, DEVD-Rh110 fluorescence. inhibition, % at 20 µM. hit rate 0.71% among 330,000. AID 489030; active means inhibition of at least 40% at 20 µM;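 further: plate controls were DMSO wells for no effect and DEVD-CHO caspase inhibitor wells for full effect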
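detection = Rh110 fluorescence intensity | test system = biochemical Apaf-1 apoptosome reconstitution | also added = cytochrome c and DEVD-Rh110 substrate | schedule = 30 min plus 50 min, RT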
GSTO1 inh: counter-screen for RBBP9 inhibitors: inhibitors of human GSTO1 | recombinant GSTO1, activity-based probe fluorescence polarization | inhibition, % at 5.96 µM | hit rate 1.1% among 300,000 | AID 1974;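 active means inhibition above the campaign mean inhibition plus 3 SD, cut at about 35% in these data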;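 further: 0% = GSTO1-1 with DMSO and 100% = wells lacking GSTO1-1 enzyme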
Target sequence (P78417 whole entry, looked up): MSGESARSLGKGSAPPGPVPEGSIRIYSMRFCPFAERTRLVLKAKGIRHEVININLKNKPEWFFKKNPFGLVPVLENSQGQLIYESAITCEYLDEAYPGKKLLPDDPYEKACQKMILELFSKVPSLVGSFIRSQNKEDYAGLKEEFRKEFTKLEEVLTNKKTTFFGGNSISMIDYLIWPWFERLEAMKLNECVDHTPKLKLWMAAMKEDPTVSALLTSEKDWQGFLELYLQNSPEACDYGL
UBC13 polyUb: blocks human UBC13 polyubiquitin chain formation; AID 485273; P61088; inhibition, % at 20 µM; TR-FRET; hit rate 0.47% among 330,000; in the data active means inhibition above about 45%, passing the limit was not always enough
Rin1 Abl inh: human Rin1-Abl interaction inhibition; P00519+Q13671; TR-FRET Rin1/Abl binding, biochemical; inhibition, % at 7.35 µM; hit rate 0.4% among 360,000; AID 588664; in the data active means inhibition above about 5%, passing the limit was not always enough
PAD4 inh: inhibitors of human PAD4; recombinant PAD4, RCA probe fluorescence polarization; Q9UM07; AID 485272; inhibition, % at 6.36 µM; hit rate 0.41% among 330,000;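 active means percent inhibition above a cutoff equal to the mean of all tested compounds plus 3 SD, cut at about 15% in these data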;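 further: 0% = PAD4 with RCA probe and DMSO and 100% = probe without PAD4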
GSTO1 confirm: GSTO1 (human) inhibition, confirmation | hit rate 54% among 2,400 | shares compounds with GSTO1 inh | recombinant GSTO1, probe fluorescence polarization | inhibition, % at 5.96 µM;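 active means inhibition above the primary screen's cutoff, its mean inhibition plus 3 SD, cut at about 35% in these data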;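 further: loss of polarization as inhibitors block binding of rhodamine sulfonate ester activity probe; 0% = GSTO1 with DMSO and 100% = wells lacking GSTO1 enzyme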
PAD4 FP conf: confirmation of human PAD4 inhibitors; hit rate 28% among 1,200; recombinant PAD4, RCA probe fluorescence polarization; inhibition, % at 6.36 µM; AID 488796; shares compounds with PAD4 inh;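 active means mean inhibition across replicates above the hit cutoff set by the earlier primary screen, cut at about 15% in these data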;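 further: inhibitors block active-site labeling by the probe so polarization falls; 0% = PAD4 with probe and DMSO and 100% = probe without PAD4 enzyme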
Apaf-1 inh conf: Apaf-1 inhibition, single-dose confirmed | hit rate 25% among 1,800 | AID 504614 | reconstituted apoptosome, caspase-3 DEVD-Rh110 fluorescence | inhibition, % at 20 µM | shares compounds with Apaf1 inhib;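 active means mean inhibition of at least 40% at 20 µM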;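 further: plate controls were DMSO wells for no effect and DEVD-CHO caspase inhibitor control wells for full effect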
Rh110 quench: interferes with Rh110 fluorescence, flagging false Apaf-1 inhibitors; AID 504615; 1,800 tested, under 10 active; shares compounds with Apaf1 inhib; Rh110 fluorescence interference, quenched caspase reaction; activation (fluorescence interference), % at 20 µM;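 active means signal rise of 40% or more at 20 µM, treated as a fluorescence artifact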
Fluor interf inh: Apaf-1 inhibitor counter-screen fluorescence artifact. shares compounds with Apaf1 inhib. fluorescence interference counterscreen, Apaf-1 assay format. IC50, µM. 460 tested, under 10 active. AID 588538; call rule not given here
Numbers without * were called inactive; nt = no result shown.

SMILES	UBC9 SUMO inh	Apaf1 inhib	GSTO1 inh	UBC13 polyUb	Rin1 Abl inh	PAD4 inh	GSTO1 confirm	Apaf-1 inh conf	Rh110 quench	Fluor interf inh	others
CN(C)c1cccc(O)c1	nt	0	nt	-4	1	22*	nt	nt	nt	nt	PAD4 FP conf=2
CN(C(=S)Nc1ccc(Oc2ccccc2)cc1)c1ccc(O)cc1	26	nt	79*	nt	-2	25*	2	nt	nt	nt	PAD4 FP conf=0
COc1ccc(NC(=O)CN(C)C(=O)CSc2ccc(Br)cc2)cc1	nt	20	nt	13	-1	-4	nt	nt	nt	nt
Cc1cc(=O)n(-c2ccc(O)cc2)[nH]1	12	21	73*	-24	3	61*	8	nt	nt	nt	PAD4 FP conf=-3
CC1=NN(c2ccc(C(F)(F)F)cn2)C(=O)C1	5	62*	44*	-42	0	-3	30	61*	-4	>100
COc1ccc(Br)cc1CNc1ccc(O)cc1	59	95*	86*	4	-3	28*	6	19	5	nt	PAD4 FP conf=2
COC(=O)Cc1c(C)nc2nc(-c3ccc(OC)cc3)[nH]n2c1=O	0	6	-1	0	1	-5	nt	nt	nt	nt
S=C(Nc1ccc2nsnc2c1)N1CCCCCC1	99	93*	77*	-47	2	50*	79*	12	5	nt	PAD4 FP conf=-4
CCCC[n+]1ccn(C2=C([O-])c3ccccc3C(=O)/C2=N\S(=O)(=O)c2ccc(Cl)cc2)c1	10	52*	75*	-100	-7	-8	71*	56*	15	>100
Cc1nn(-c2ccccc2)c2c1C(c1ccc([N+](=O)[O-])cc1)C(C#N)=C(N)O2 (centres undefined)	20	9	12	1	4	-13	nt	nt	nt	nt
CC(C)(C)N1C(=O)Cc2c1nc(N)c1c(N)nc(N3CCCCC3CO)c(C#N)c21 (centres undefined)	100*	99*	91*	-51	20*	10	88*	21	3	nt
CC(CCc1ccccc1)NC(=O)CN1CCN(Cc2ccccc2)C1=O (centres undefined)	5	-3	1	9	-5	-2	nt	nt	nt	nt
CC1=NN(c2ccccc2)C(=O)/C1=C\c1cn(CCC#N)nc1-c1ccc(Cl)cc1	66	80*	53*	-16	7	19*	10	23	12	nt	PAD4 FP conf=6
CC(=O)N(C1=C(N2CCOCC2)C(=O)c2ccccc2C1=O)c1ccc(C(=O)O)cc1	37	59*	61*	-25	-3	17*	55*	55*	8	>100	PAD4 FP conf=-6
O=C1NC(=S)SC1=Cc1ccccc1Cl	nt	nt	nt	nt	5	nt	nt	nt	nt	nt
O=C(CSc1nnc2ccc(-c3ccccn3)nn12)N1CCCC1	nt	nt	nt	nt	-5	nt	nt	nt	nt	nt
Nc1nnc2c(n1)CCCC2	-3	83*	67*	-22	3	9	10	72*	-27	>100
COc1ccc(NC(=O)C2(C)Cc3c(-c4ccccc4)ccnc3O2)cc1OC (centres undefined)	nt	nt	nt	nt	-1	nt	nt	nt	nt	nt
CCCC(=Nc1ccc(N)cc1)C1=C(O)C(C(=O)OC)C(C)(C)CC1=O (centres undefined)	37	67*	88*	-19	3	67*	8	-1	-6	nt	PAD4 FP conf=1
Cc1ccc(NC(=S)N=Nc2c(O)[nH]c3ccccc23)cc1	-16	8	-12	43	0	-4	nt	nt	nt	nt
CC(=O)NC1(C(F)(F)F)C(=O)Nc2c1c(=O)[nH]c(=O)n2CCc1ccccc1 (centres undefined)	8	-1	-9	3	0	-4	nt	nt	nt	nt
